According to ChEMBL document CHEMBL1137816, “New polyhydroxylated pyrrolidine, piperidine, and pyrrolizidine alkaloids from Scilla sibirica” (J Nat Prod, 2002):
The source made the active and inactive calls. No cut-off for these calls is given here.

Assays:
Penicillium decumbens = assay: Inhibition of Penicillium decumbens alpha-L-rhamnosidase assessed as p-nitrophenol release at 1000 uM by spectrophotometry
Summary of the method: (§1)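 p-Nitrophenyl glycoside substrates: Penicillium decumbens α-L-rhamnosidase at pH 4.5, bovine epididymis α-L-fucosidase at pH 5.5, bovine liver β-galactosidase at pH 6.8. β-Mannosidase came from rat epididymal fluid purified from epididymis, with p-nitrophenyl-β-D-mannoside at pH 5.2. Enzyme, substrate and inhibitor were incubated 30 min at 37 °C. The reaction was stopped with 400 mM Na2CO3, and p-nitrophenol was read at 400 nm.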

Oryza sativa = assay: Inhibition of rice alpha-glucosidase assessed as D-glucose release at 1000 uM after 10 mins by Glucose B-test
Summary of the method: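 Rice α-glucosidase was assayed with maltose as substrate at the enzyme's optimum pH. Incubation with inhibitor was 10 min at 37 °C. Released D-glucose was determined colorimetrically by Glucose B-test.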

[1] = biological target: T1, Beta-mannosidase (Rattus norvegicus) (UniProt Q4FZV0); assay: Inhibition of rat epididymis beta-mannosidase assessed as p-nitrophenol release at 1000 uM after 30 mins by spectrophotometry; summary of the method: as §1
T1 sequence (whole entry): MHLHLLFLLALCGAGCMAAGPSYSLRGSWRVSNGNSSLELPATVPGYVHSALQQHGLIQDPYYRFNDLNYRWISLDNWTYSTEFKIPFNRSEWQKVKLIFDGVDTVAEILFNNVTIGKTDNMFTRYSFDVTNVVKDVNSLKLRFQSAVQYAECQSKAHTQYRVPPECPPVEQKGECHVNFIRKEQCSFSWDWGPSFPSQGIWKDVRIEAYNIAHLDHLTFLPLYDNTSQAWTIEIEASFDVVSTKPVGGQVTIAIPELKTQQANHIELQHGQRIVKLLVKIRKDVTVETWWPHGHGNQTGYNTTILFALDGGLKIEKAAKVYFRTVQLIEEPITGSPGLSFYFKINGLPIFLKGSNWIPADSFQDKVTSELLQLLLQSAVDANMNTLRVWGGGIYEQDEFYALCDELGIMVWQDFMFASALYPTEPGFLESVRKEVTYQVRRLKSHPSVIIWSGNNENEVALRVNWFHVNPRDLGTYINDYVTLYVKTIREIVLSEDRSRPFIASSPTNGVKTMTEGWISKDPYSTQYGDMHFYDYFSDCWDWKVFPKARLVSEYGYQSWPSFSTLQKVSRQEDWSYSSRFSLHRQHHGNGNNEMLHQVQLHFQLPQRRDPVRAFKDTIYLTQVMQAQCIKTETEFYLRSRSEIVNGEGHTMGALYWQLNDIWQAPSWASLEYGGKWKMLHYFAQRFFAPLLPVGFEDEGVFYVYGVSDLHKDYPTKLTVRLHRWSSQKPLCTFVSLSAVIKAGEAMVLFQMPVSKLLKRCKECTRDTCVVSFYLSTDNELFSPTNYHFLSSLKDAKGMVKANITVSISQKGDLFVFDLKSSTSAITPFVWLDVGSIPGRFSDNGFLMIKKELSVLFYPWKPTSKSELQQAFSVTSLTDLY

[2] = biological target: T2, Tissue alpha-L-fucosidase (Bos taurus, UniProt Q2KIM0); assay: Inhibition of bovine epididymis alpha-L-fucosidase assessed as p-nitrophenol release after 30 mins by spectrophotometry
T2 sequence (Q2KIM0 whole entry): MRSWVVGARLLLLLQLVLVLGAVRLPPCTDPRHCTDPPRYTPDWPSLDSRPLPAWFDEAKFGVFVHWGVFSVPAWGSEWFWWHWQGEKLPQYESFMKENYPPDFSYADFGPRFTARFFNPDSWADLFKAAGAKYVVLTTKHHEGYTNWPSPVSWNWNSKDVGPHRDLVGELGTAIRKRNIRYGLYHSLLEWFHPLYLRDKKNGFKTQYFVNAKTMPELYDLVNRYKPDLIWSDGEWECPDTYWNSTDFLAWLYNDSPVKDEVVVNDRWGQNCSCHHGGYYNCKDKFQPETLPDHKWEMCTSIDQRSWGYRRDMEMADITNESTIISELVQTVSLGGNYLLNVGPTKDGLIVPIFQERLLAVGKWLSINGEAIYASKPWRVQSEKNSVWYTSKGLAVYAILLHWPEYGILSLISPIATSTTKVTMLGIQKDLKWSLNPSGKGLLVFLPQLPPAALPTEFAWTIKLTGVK
Summary of the method: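 Enzyme from bovine epididymis, run at pH 5.5 with the appropriate p-nitrophenyl glycoside substrate. Enzyme, substrate and inhibitor incubated together 30 min at 37 °C. Reaction stopped by adding 400 mM Na2CO3; p-nitrophenol measured spectrometrically at 400 nm.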

[3] = biological target: T3, Beta-galactosidase (Bos taurus) (UniProt Q58D55); assay: Inhibition of bovine liver beta-galactosidase assessed as p-nitrophenol release at 1000 uM after 30 mins by spectrophotometry; summary of the method: as §1
T3 sequence (whole entry): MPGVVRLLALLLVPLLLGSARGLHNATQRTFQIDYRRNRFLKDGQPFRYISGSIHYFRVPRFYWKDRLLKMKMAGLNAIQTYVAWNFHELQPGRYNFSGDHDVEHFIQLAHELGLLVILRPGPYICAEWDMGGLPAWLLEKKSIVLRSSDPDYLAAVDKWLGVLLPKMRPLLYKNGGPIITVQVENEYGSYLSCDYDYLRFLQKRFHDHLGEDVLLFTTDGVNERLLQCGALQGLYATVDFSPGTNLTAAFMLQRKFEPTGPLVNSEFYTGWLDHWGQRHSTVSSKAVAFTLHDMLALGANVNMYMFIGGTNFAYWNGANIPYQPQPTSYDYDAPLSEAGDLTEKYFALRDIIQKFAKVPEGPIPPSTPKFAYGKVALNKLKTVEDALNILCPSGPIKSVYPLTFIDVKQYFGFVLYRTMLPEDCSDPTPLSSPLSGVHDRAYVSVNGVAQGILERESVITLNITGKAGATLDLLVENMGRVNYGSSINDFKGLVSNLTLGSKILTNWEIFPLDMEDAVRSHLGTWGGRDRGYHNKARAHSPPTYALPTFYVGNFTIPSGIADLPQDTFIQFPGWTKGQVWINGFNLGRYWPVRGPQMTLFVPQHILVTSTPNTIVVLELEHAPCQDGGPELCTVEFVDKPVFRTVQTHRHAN

[4] = biological target: Oligo-1,6-glucosidase IMA1 (Saccharomyces cerevisiae S288c) (UniProt P53051); assay: Inhibition of yeast alpha-glucosidase assessed as p-nitrophenol release at 1000 uM after 30 mins measured spectrometrically at 400 nm
Oligo-1,6-glucosidase IMA1 (Saccharomyces cerevisiae S288c), sequence (P53051 whole entry): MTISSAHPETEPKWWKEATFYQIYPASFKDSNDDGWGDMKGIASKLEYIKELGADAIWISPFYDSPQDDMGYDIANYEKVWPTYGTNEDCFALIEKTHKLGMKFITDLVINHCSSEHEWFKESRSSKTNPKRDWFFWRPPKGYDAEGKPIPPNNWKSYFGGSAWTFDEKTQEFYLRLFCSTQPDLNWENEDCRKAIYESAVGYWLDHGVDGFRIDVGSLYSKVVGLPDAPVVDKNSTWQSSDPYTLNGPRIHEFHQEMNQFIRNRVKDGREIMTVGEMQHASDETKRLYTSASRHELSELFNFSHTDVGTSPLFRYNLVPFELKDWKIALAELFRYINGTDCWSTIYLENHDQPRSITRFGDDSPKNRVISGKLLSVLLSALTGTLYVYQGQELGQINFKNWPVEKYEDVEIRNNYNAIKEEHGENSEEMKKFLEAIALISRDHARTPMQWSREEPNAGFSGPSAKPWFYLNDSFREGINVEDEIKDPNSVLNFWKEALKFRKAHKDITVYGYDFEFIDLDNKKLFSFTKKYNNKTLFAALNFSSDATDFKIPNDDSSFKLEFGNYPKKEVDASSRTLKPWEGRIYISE

[5] = biological target: Lysosomal alpha-glucosidase (Rattus norvegicus) (UniProt Q6P7A9); assay: Inhibition of rat liver lysosome alpha-glucosidase assessed as p-nitrophenol release at 1000 uM after 30 mins measured spectrometrically at 400 nm
Lysosomal alpha-glucosidase (Rattus norvegicus), sequence (Q6P7A9 whole entry): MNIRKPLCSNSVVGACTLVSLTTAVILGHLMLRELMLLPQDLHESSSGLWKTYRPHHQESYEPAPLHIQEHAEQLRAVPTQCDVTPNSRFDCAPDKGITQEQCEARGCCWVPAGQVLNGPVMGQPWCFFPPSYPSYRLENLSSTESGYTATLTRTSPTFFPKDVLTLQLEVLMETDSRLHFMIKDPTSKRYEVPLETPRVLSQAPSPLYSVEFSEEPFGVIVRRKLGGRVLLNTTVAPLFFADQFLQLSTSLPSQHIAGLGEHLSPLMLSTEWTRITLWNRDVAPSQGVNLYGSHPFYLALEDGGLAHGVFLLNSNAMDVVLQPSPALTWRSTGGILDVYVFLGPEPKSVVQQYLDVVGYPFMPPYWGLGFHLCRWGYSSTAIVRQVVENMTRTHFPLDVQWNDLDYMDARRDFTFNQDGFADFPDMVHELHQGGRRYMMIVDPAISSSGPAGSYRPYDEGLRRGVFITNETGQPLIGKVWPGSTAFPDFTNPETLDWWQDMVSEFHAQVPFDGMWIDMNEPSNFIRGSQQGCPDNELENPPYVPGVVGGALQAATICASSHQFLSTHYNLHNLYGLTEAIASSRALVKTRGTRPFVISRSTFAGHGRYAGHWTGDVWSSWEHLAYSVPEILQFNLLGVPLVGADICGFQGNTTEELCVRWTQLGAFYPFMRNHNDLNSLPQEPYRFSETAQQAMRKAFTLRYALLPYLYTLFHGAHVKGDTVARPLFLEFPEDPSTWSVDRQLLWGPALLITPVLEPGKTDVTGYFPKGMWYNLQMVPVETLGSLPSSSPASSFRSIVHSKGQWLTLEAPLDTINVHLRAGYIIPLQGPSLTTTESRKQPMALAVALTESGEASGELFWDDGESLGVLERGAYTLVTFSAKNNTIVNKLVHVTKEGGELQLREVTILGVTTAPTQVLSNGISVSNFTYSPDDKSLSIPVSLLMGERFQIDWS

Beta-mannosidase = biological target: T4, Beta-mannosidase (Rattus norvegicus, UniProt Q4FZV0); assay: Inhibition of rat epididymis beta-mannosidase assessed as p-nitrophenol release after 30 mins by spectrophotometry
T4 sequence (Q4FZV0 whole entry): T1 sequence (whole entry)
Summary of the method: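 Source was rat epididymal fluid purified from epididymis. Assayed at pH 5.2 with p-nitrophenyl-β-D-mannoside, incubated with inhibitor 30 min at 37 °C. Stopped with 400 mM Na2CO3; p-nitrophenol read at 400 nm.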

[6] = biological target: Lysosomal alpha-glucosidase (Rattus norvegicus) (UniProt Q6P7A9); assay: Inhibition of rat intestinal maltase assessed as D-glucose release at 1000 uM after 30 mins by Glucose B-test
Summary of the method: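 Brush border membranes from rat small intestine served as the enzyme source, with maltose substrate at pH 5.8. Incubation with inhibitor was 30 min at 37 °C. Released D-glucose was measured colorimetrically by Glucose B-test.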

Beta-galactosidase = biological target: T5, Beta-galactosidase (Bos taurus, UniProt Q58D55); assay: Inhibition of bovine liver beta-galactosidase assessed as p-nitrophenol release after 30 mins by spectrophotometry
T5 sequence (Q58D55 whole entry): T3 sequence (whole entry)
Summary of the method: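 Bovine liver enzyme at pH 6.8 with the appropriate p-nitrophenyl glycoside. Incubated with inhibitor 30 min at 37 °C, quenched with 400 mM Na2CO3, and released p-nitrophenol read at 400 nm.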

Alpha-glucosidase MAL12 = Alpha-glucosidase MAL12 (Saccharomyces cerevisiae S288c, UniProt P53341); assay: Inhibition of yeast alpha-glucosidase assessed as p-nitrophenol release after 30 mins measured at 400 nm
Alpha-glucosidase MAL12, sequence (P53341 whole entry): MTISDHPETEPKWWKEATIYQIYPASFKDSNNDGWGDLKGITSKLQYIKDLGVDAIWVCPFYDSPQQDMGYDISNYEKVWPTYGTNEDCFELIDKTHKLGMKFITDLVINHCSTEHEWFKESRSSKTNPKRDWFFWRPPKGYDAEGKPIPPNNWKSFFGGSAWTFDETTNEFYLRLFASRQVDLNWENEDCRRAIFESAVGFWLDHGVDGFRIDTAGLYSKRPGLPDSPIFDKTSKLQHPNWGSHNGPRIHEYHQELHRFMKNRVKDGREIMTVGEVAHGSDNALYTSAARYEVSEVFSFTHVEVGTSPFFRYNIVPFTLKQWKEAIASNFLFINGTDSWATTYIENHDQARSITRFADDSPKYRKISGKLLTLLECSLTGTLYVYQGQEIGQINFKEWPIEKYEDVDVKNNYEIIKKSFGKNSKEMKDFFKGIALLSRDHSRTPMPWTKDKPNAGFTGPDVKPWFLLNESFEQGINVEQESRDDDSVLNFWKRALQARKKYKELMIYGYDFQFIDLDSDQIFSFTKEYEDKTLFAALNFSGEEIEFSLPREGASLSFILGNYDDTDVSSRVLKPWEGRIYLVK

[7] = Inhibition of rice alpha-glucosidase assessed as D-glucose release after 10 mins by Glucose B-test; set-up: species or system Oryza sativa
Summary of the method: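 Rice enzyme with maltose as substrate at the enzyme's optimum pH. Incubation with inhibitor ran 10 min at 37 °C. Released D-glucose determined colorimetrically with a glucose test kit.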

[8] = biological target: T6, Tissue alpha-L-fucosidase (Bos taurus) (UniProt Q2KIM0); assay: Inhibition of bovine epididymis alpha-L-fucosidase assessed as p-nitrophenol release at 1000 uM after 30 mins by spectrophotometry; summary of the method: as §1
T6 sequence (whole entry): T2 sequence (Q2KIM0 whole entry)

Beta-glucosidase A = Beta-glucosidase A (Caldicellulosiruptor saccharolyticus, UniProt P10482); assay: Inhibition of Caldocellum saccharolyticum beta-glucosidase assessed as p-nitrophenol release after 30 mins measured spectrometrically at 400 nm
Beta-glucosidase A, sequence (P10482 whole entry): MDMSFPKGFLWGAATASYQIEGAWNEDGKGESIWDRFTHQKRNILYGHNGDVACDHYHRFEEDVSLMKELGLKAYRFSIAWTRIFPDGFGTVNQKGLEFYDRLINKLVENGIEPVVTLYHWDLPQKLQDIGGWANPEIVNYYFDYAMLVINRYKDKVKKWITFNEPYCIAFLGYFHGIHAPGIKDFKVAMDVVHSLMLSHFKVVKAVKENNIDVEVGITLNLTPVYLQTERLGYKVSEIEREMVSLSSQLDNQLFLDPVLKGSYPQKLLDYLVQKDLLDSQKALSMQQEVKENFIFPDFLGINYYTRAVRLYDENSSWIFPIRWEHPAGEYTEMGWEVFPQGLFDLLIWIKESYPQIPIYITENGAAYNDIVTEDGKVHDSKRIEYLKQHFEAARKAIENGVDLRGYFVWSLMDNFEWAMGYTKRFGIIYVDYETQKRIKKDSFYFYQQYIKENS

[9] = Inhibition of Penicillium decumbens alpha-L-rhamnosidase assessed as p-nitrophenol release after 30 mins by spectrophotometry
Summary of the method: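 Penicillium decumbens enzyme assayed at pH 4.5 with the appropriate p-nitrophenyl glycoside. Substrate, diluted enzyme and inhibitor were incubated 30 min at 37 °C, then stopped with 400 mM Na2CO3. Released p-nitrophenol was read at 400 nm.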

[10] = biological target: Oligo-1,6-glucosidase IMA1 (Saccharomyces cerevisiae S288c) (UniProt P53051); assay: Inhibition of yeast alpha-glucosidase assessed as D-glucose release at 1000 uM after 30 mins by Glucose B-test
[11] = Inhibition of rat intestinal amyloglucosidase
[12] = biological target: Lysosomal alpha-glucosidase (Rattus norvegicus) (UniProt Q6P7A9); assay: Inhibition of rat liver lysosome alpha-glucosidase assessed as D-glucose release at 1000 uM after 30 mins by Glucose B-test

Compound	inhibition (Oryza sativa)	inhibition [5]	IC50 (Beta-mannosidase)	inhibition [8]	Activity [10]	Activity (Penicillium decumbens)	Activity (Oryza sativa)	Activity [8]	Activity [3]	Activity [6]	Activity [12]	further results
OCC[C@H]1N[C@@H](CO)[C@H](O)[C@H]1O	< 50%											inhibition (Penicillium decumbens): < 50%; inhibition [1]: < 50%; IC50 [2]: 840 µM; inhibition [3]: < 50%; inhibition [4]: < 50%
OCC[C@H]1N[C@H](CO)[C@@H](O)[C@@H]1O[C@@H]1O[C@H](CO)[C@@H](O)[C@H](O)[C@@H]1O	< 50%	< 50%	160 µM									IC50 [2]: 78 µM; inhibition [6]: < 50%; inhibition [4]: < 50%
CC(O)[C@H]1N[C@H](CO)[C@@H](O)[C@@H]1O (single isomer, unassigned)		< 50%	35 µM	< 50%								IC50 (Beta-galactosidase): 3.4 µM; IC50 (Alpha-glucosidase MAL12): 85 µM; inhibition (Penicillium decumbens): < 50%; IC50 [7]: 9.2 µM; IC50 (Beta-glucosidase A): 6.7 µM
OC[C@H]1NC[C@H](O)[C@@H](O)[C@@H]1O [DUVOGLUSTAT]				< 50%								IC50 [9]: 850 µM; IC50 [7]: 0.05 µM; inhibition [1]: < 50%; inhibition [3]: < 50%
C[C@@H]1C[C@H](O)[C@@H]2[C@H](O)[C@H](O)[C@@H](CO)N21 (relative stereo) [HYACINTHACINE B5]					inactive	inactive	inactive	inactive	inactive	inactive	inactive	IC50 [11]: 110 µM
OC[C@H]1NC[C@@H](O)[C@H](O)[C@@H]1O	< 50%	< 50%		< 50%								IC50 [9]: 1.8 µM; inhibition [1]: < 50%; inhibition [6]: < 50%; inhibition [4]: < 50%
C[C@@H]1C[C@H](O)[C@@H]2[C@H](O)[C@@H](O)[C@@H](CO)N21 (relative stereo)					inactive	inactive	inactive	inactive	inactive	inactive	inactive	
OCC(O)[C@H]1N[C@H](CO)[C@@H](O)[C@@H]1O (single isomer, unassigned)		< 50%	53 µM	< 50%								IC50 (Beta-galactosidase): 4.4 µM; IC50 (Alpha-glucosidase MAL12): 220 µM; inhibition (Penicillium decumbens): < 50%; IC50 [7]: 95 µM; IC50 (Beta-glucosidase A): 3.2 µM
OCC[C@H]1N[C@H](CO)[C@@H](O)[C@@H]1O	< 50%	< 50%	320 µM									IC50 [9]: 94 µM; IC50 (Beta-galactosidase): 88 µM; IC50 (Alpha-glucosidase MAL12): 250 µM; IC50 (Beta-glucosidase A): 350 µM; inhibition [6]: < 50%
C[C@@H]1CC[C@@H]2[C@@H](O)[C@@H](O)[C@@H](CO)N12 (relative stereo) [HYACINTHACINE A5]					inactive	inactive	inactive	inactive	inactive	inactive	inactive	IC50 [11]: 110 µM
C[C@@H]1CC[C@@H]2[C@H](O)[C@H](O)[C@@H](CO)N12 (relative stereo)					inactive	inactive	inactive	inactive	inactive	inactive	inactive	
C[C@H]1CC[C@@H]2[C@H](O)[C@H](O)[C@@H](CO)N21 (relative stereo)					inactive	inactive	inactive	inactive	inactive	inactive	inactive	
C[C@H]1CC[C@@H]2[C@H](O)[C@H](O)[C@H](CO)N21 (relative stereo)					inactive	inactive	inactive	inactive	inactive	inactive	inactive	Activity [1]: inactive
